According to ChEMBL document CHEMBL1134636, “Structure-activity studies on nociceptin analogues: ORL1 receptor binding and biological activity of cyclic disulfide-containing analogues of nociceptin peptides” (J Med Chem, 2001):
Peptide text beside a SMILES is read from it.

Tests used:
Nociceptin receptor [1] = target: T1, Nociceptin receptor (Homo sapiens, UniProt P41146); assay: Efficacy for human ORL1 receptor expressing HEK293 cells; assay type: functional, cell-based
In short: (§1)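 Membranes from HEK-293 cells expressing human ORL1 (10 μg) were incubated for 30 min at 24 °C with peptides (0.01 nM to 10 μM) in 20 mM HEPES pH 7.4 with 100 mM NaCl, 10 mM MgCl₂, 1 mM EDTA, 5 μM GDP and 400 pM [³⁵S]GTPγS. Binding was read with WGA-coated SPA beads.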

Nociceptin receptor [2] = target: T1, Nociceptin receptor; assay: Displacement of [3H]NC from human ORL1 receptor expressing HEK293 cell membrane; assay type: cell membranes
Nociceptin receptor [3] = target: T1, Nociceptin receptor; assay: Efficacy for human ORL1 receptor expressing HEK293 cell membrane; assay type: functional, cell-based; in short: as §1

T1 sequence (P41146 whole entry): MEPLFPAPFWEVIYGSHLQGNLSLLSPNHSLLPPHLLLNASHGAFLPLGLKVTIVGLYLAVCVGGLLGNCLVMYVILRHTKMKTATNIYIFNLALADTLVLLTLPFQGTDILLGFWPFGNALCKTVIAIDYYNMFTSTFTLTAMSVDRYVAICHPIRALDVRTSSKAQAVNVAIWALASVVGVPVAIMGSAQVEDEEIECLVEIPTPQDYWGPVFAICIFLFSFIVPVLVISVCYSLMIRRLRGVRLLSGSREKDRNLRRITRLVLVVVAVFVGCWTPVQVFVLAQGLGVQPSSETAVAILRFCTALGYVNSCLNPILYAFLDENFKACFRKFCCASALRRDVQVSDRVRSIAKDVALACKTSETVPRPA

Compound | EC50 (Nociceptin receptor [1]) [nM] | IC50 (Nociceptin receptor [2]) [nM] | Emax (Nociceptin receptor [3]) [%] | EC50 (Nociceptin receptor [1]; hek293) [nM] | IC50 (Nociceptin receptor [2]; hek293) [nM]
C[C@H](NC(=O)[C@H](CO)NC(=O)[C@H](CCCCN)NC(=O)[C@H](CCCNC(=N)N)NC(=O)[C@@H]1CSSC[C@H](N)C(=O)N[C@@H](Cc2ccccc2)C(=O)NCC(=O)NCC(=O)N[C@@H](Cc2ccccc2)C(=O)N[C@@H]([C@@H](C)O)C(=O)NCC(=O)N1)C(=O)N[C@@H](CCCNC(=N)N)C(=O)N[C@@H](CCCCN)C(N)=O (HELM PEPTIDE1{C.F.G.G.F.T.G.C.R.K.S.A.R.K.[am]}$PEPTIDE1,PEPTIDE1,1:R3-8:R3$$$V2.0) | > 10000 | 874 | – | – | –
C[C@H](NC(=O)CNC(=O)[C@@H](NC(=O)[C@H](Cc1ccccc1)NC(=O)CNC(=O)CNC(=O)[C@@H](N)Cc1ccccc1)[C@@H](C)O)C(=O)N[C@@H](CCCNC(=N)N)C(=O)N[C@@H](CCCCN)C(=O)N[C@@H](CS)C(=O)N[C@@H](C)C(=O)N[C@@H](CCCNC(=N)N)C(=O)N[C@@H](CCCCN)C(=O)N[C@@H](CS)C(N)=O (H-FGGFTGARKCARKC-NH2) | 3.9 | 0.471 | – | – | –
C[C@H](NC(=O)[C@H](CO)NC(=O)[C@H](CCCCN)NC(=O)[C@H](CCCN=C(N)N)NC(=O)[C@H](CS)NC(=O)CNC(=O)[C@@H](NC(=O)[C@H](Cc1ccccc1)NC(=O)CNC(=O)CNC(=O)[C@@H](N)Cc1ccccc1)[C@@H](C)O)C(=O)N[C@@H](CCCN=C(N)N)C(=O)N[C@@H](CCCCN)C(=O)N[C@@H](CS)C(N)=O (H-FGGFTGCRKSARKC-NH2) | – | – | 101 | – | –
C[C@H](NC(=O)CNC(=O)[C@@H](NC(=O)[C@H](Cc1ccccc1)NC(=O)CNC(=O)CNC(=O)[C@@H](N)Cc1ccccc1)[C@@H](C)O)C(=O)N[C@@H](CCCN=C(N)N)C(=O)N[C@@H](CCCCN)C(=O)N[C@H]1CSSC[C@@H](C(N)=O)NC(=O)[C@H](CCCCN)NC(=O)[C@H](CCCN=C(N)N)NC(=O)[C@H](C)NC1=O (HELM PEPTIDE1{F.G.G.F.T.G.A.R.K.C.A.R.K.C.[am]}$PEPTIDE1,PEPTIDE1,10:R3-14:R3$$$V2.0) | – | – | 99 | – | –
C[C@H](NC(=O)CNC(=O)[C@@H](NC(=O)[C@H](Cc1ccccc1)NC(=O)CNC(=O)CNC(=O)[C@H](Cc1ccccc1)NC(=O)[C@@H](N)CS)[C@@H](C)O)C(=O)N[C@@H](CCCN=C(N)N)C(=O)N[C@@H](CCCCN)C(=O)N[C@@H](CS)C(=O)N[C@@H](C)C(=O)N[C@@H](CCCN=C(N)N)C(=O)N[C@@H](CCCCN)C(N)=O (H-CFGGFTGARKCARK-NH2) | – | – | 59 | – | –
C[C@H](NC(=O)[C@@H]1CSSC[C@H](NC(=O)[C@@H](NC(=O)[C@H](Cc2ccccc2)NC(=O)CNC(=O)CNC(=O)[C@@H](N)Cc2ccccc2)[C@@H](C)O)C(=O)N[C@@H](C)C(=O)N[C@@H](CCCNC(=N)N)C(=O)N[C@@H](CCCCN)C(=O)N1)C(=O)N[C@@H](CCCNC(=N)N)C(=O)N[C@@H](CCCCN)C(N)=O (HELM PEPTIDE1{F.G.G.F.T.C.A.R.K.C.A.R.K.[am]}$PEPTIDE1,PEPTIDE1,6:R3-10:R3$$$V2.0) | 31.3 | 0.833 | 99 | – | –
C[C@@H](O)[C@H](NC(=O)[C@H](Cc1ccccc1)NC(=O)CNC(=O)CNC(=O)[C@@H](N)Cc1ccccc1)C(=O)NCC(=O)N[C@@H](CS)C(=O)N[C@@H](CCCN=C(N)N)C(=O)N[C@@H](CCCCN)C(=O)N[C@@H](CO)C(=O)N[C@@H](CS)C(=O)N[C@@H](CCCN=C(N)N)C(=O)N[C@@H](CCCCN)C(N)=O (H-FGGFTGCRKSCRK-NH2) | 26.3 | 8.7 | 99 | – | –
C[C@H](NC(=O)CNC(=O)[C@@H](NC(=O)[C@H](Cc1ccccc1)NC(=O)CNC(=O)CNC(=O)[C@@H](N)Cc1ccccc1)[C@@H](C)O)C(=O)N[C@@H](CCCN=C(N)N)C(=O)N[C@@H](CCCCN)C(=O)N[C@@H](CS)C(=O)N[C@@H](C)C(=O)N[C@@H](CCCN=C(N)N)C(=O)N[C@@H](CCCCN)C(=O)N[C@@H](CS)C(N)=O (H-FGGFTGARKCARKC-NH2) | – | – | 105 | – | –
C[C@H](NC(=O)[C@H](CS)NC(=O)[C@H](CCCCN)NC(=O)[C@H](CCCN=C(N)N)NC(=O)[C@H](C)NC(=O)[C@H](CS)NC(=O)[C@@H](NC(=O)[C@H](Cc1ccccc1)NC(=O)CNC(=O)CNC(=O)[C@@H](N)Cc1ccccc1)[C@@H](C)O)C(=O)N[C@@H](CCCN=C(N)N)C(=O)N[C@@H](CCCCN)C(N)=O (H-FGGFTCARKCARK-NH2) | 29.7 | 3.03 | 94 | – | –
C[C@H](NC(=O)[C@H](CO)NC(=O)[C@H](CCCCN)NC(=O)[C@H](CCCN=C(N)N)NC(=O)[C@H](C)NC(=O)[C@@H]1CSSC[C@H](N)C(=O)N[C@@H](Cc2ccccc2)C(=O)NCC(=O)NCC(=O)N[C@@H](Cc2ccccc2)C(=O)N[C@@H]([C@@H](C)O)C(=O)N1)C(=O)N[C@@H](CCCN=C(N)N)C(=O)N[C@@H](CCCCN)C(N)=O (HELM PEPTIDE1{C.F.G.G.F.T.C.A.R.K.S.A.R.K.[am]}$PEPTIDE1,PEPTIDE1,1:R3-7:R3$$$V2.0) | – | – | 18 | – | –
C[C@@H]1NC(=O)CNC(=O)[C@H]([C@@H](C)O)NC(=O)[C@H](Cc2ccccc2)NC(=O)CNC(=O)CNC(=O)[C@H](Cc2ccccc2)NC(=O)[C@@H](N)CSSC[C@@H](C(=O)N[C@@H](CCCNC(=N)N)C(=O)N[C@@H](CCCCN)C(N)=O)NC(=O)[C@H](CO)NC(=O)[C@H](CCCCN)NC(=O)[C@H](CCCNC(=N)N)NC1=O (HELM PEPTIDE1{C.F.G.G.F.T.G.A.R.K.S.C.R.K.[am]}$PEPTIDE1,PEPTIDE1,1:R3-12:R3$$$V2.0) | 439 | 387 | – | – | –
C[C@@H]1NC(=O)[C@H](CO)NC(=O)[C@H](CCCCN)NC(=O)[C@H](CCCNC(=N)N)NC(=O)[C@@H](NC(=O)CNC(=O)[C@@H](NC(=O)[C@H](Cc2ccccc2)NC(=O)CNC(=O)CNC(=O)[C@@H](N)Cc2ccccc2)[C@@H](C)O)CSSC[C@@H](C(N)=O)NC(=O)[C@H](CCCCN)NC(=O)[C@H](CCCNC(=N)N)NC1=O (HELM PEPTIDE1{F.G.G.F.T.G.C.R.K.S.A.R.K.C.[am]}$PEPTIDE1,PEPTIDE1,7:R3-14:R3$$$V2.0) | 25 | 4.97 | – | – | –
C[C@H](NC(=O)CNC(=O)[C@@H](NC(=O)[C@H](Cc1ccccc1)NC(=O)CNC(=O)CNC(=O)[C@H](Cc1ccccc1)NC(=O)[C@@H](N)CS)[C@@H](C)O)C(=O)N[C@@H](CCCNC(=N)N)C(=O)N[C@@H](CCCCN)C(=O)N[C@@H](CO)C(=O)N[C@@H](CS)C(=O)N[C@@H](CCCNC(=N)N)C(=O)N[C@@H](CCCCN)C(N)=O (H-CFGGFTGARKSCRK-NH2) | – | – | – | 286 | 1290
CC(C)C[C@H](NC(=O)[C@H](CCCCN)NC(=O)[C@H](CCCN=C(N)N)NC(=O)[C@H](C)NC(=O)[C@H](CO)NC(=O)[C@H](CCCCN)NC(=O)[C@H](CCCN=C(N)N)NC(=O)[C@H](C)NC(=O)CNC(=O)[C@@H](NC(=O)[C@H](Cc1ccccc1)NC(=O)CNC(=O)CNC(=O)[C@@H](N)Cc1ccccc1)[C@@H](C)O)C(N)=O (H-FGGFTGARKSARKL-NH2) | 1.97 | 0.52 | 105 | – | –
C[C@H](NC(=O)[C@H](CO)NC(=O)[C@H](CCCCN)NC(=O)[C@H](CCCNC(=N)N)NC(=O)[C@H](CS)NC(=O)CNC(=O)[C@@H](NC(=O)[C@H](Cc1ccccc1)NC(=O)CNC(=O)CNC(=O)[C@H](Cc1ccccc1)NC(=O)[C@@H](N)CS)[C@@H](C)O)C(=O)N[C@@H](CCCNC(=N)N)C(=O)N[C@@H](CCCCN)C(N)=O (H-CFGGFTGCRKSARK-NH2) | – | – | – | > 10000 | 2710
C[C@H](NC(=O)[C@H](CO)NC(=O)[C@H](CCCCN)NC(=O)[C@H](CCCNC(=N)N)NC(=O)[C@H](CS)NC(=O)CNC(=O)[C@@H](NC(=O)[C@H](Cc1ccccc1)NC(=O)CNC(=O)CNC(=O)[C@@H](N)Cc1ccccc1)[C@@H](C)O)C(=O)N[C@@H](CCCNC(=N)N)C(=O)N[C@@H](CCCCN)C(=O)N[C@@H](CS)C(N)=O (H-FGGFTGCRKSARKC-NH2) | 22.3 | 37.2 | – | – | –
C[C@H](NC(=O)CNC(=O)[C@@H](NC(=O)[C@H](Cc1ccccc1)NC(=O)CNC(=O)CNC(=O)[C@@H](N)Cc1ccccc1)[C@@H](C)O)C(=O)N[C@@H](CCCNC(=N)N)C(=O)N[C@@H](CCCCN)C(=O)N[C@H]1CSSC[C@@H](C(N)=O)NC(=O)[C@H](CCCCN)NC(=O)[C@H](CCCNC(=N)N)NC(=O)[C@H](C)NC1=O (HELM PEPTIDE1{F.G.G.F.T.G.A.R.K.C.A.R.K.C.[am]}$PEPTIDE1,PEPTIDE1,10:R3-14:R3$$$V2.0) | 4.37 | 0.122 | – | – | –
C[C@@H]1NC(=O)CNC(=O)[C@H]([C@@H](C)O)NC(=O)[C@H](Cc2ccccc2)NC(=O)CNC(=O)CNC(=O)[C@H](Cc2ccccc2)NC(=O)[C@@H](N)CSSC[C@@H](C(=O)N[C@@H](C)C(=O)N[C@@H](CCCN=C(N)N)C(=O)N[C@@H](CCCCN)C(N)=O)NC(=O)[C@H](CCCCN)NC(=O)[C@H](CCCN=C(N)N)NC1=O (HELM PEPTIDE1{C.F.G.G.F.T.G.A.R.K.C.A.R.K.[am]}$PEPTIDE1,PEPTIDE1,1:R3-11:R3$$$V2.0) | – | – | 81 | – | –
C[C@@H]1NC(=O)[C@H](CO)NC(=O)[C@H](CCCCN)NC(=O)[C@H](CCCN=C(N)N)NC(=O)[C@@H](NC(=O)CNC(=O)[C@@H](NC(=O)[C@H](Cc2ccccc2)NC(=O)CNC(=O)CNC(=O)[C@@H](N)Cc2ccccc2)[C@@H](C)O)CSSC[C@@H](C(N)=O)NC(=O)[C@H](CCCCN)NC(=O)[C@H](CCCN=C(N)N)NC1=O (HELM PEPTIDE1{F.G.G.F.T.G.C.R.K.S.A.R.K.C.[am]}$PEPTIDE1,PEPTIDE1,7:R3-14:R3$$$V2.0) | – | – | 95 | – | –
C[C@H](NC(=O)[C@H](CO)NC(=O)[C@H](CCCCN)NC(=O)[C@H](CCCN=C(N)N)NC(=O)[C@H](C)NC(=O)[C@H](CS)NC(=O)[C@@H](NC(=O)[C@H](Cc1ccccc1)NC(=O)CNC(=O)CNC(=O)[C@H](Cc1ccccc1)NC(=O)[C@@H](N)CS)[C@@H](C)O)C(=O)N[C@@H](CCCN=C(N)N)C(=O)N[C@@H](CCCCN)C(N)=O (H-CFGGFTCARKSARK-NH2) | – | – | 12 | – | –
